# Experimental data reported in ChEMBL document CHEMBL4406820, “Novel reverse thia-analogs of fosmidomycin: Synthesis and antiplasmodial activity” (Eur J Med Chem, 2019).
# pIC50: −log10 of the molar value.
# Experiments:
# [1] = molecular target: T1, 1-deoxy-D-xylulose 5-phosphate reductoisomerase (Escherichia coli, UniProt W8T2T2); experiment: Inhibition of recombinant Escherichia coli IspC expressed in Escherichia coli M15 using 1-deoxy-D-xylulose 5-phosphate as substrate by photometric assay
# T1 sequence (W8T2T2 whole entry): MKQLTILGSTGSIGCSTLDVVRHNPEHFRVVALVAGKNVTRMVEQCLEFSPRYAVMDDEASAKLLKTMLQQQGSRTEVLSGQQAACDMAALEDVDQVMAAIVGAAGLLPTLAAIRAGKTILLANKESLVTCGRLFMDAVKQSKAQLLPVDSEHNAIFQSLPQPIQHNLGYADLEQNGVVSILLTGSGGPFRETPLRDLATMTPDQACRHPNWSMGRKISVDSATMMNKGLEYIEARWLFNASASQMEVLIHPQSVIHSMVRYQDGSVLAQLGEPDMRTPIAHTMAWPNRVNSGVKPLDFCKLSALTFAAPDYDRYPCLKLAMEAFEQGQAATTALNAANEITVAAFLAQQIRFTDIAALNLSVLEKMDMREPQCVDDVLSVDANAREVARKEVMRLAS
# In short: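 E. coli IspC, His-tagged, expressed in E. coli M15 pREP4 (IPTG 1 mM, 36 h at 20 °C) and purified by Ni2+-chelate chromatography to about 95% purity. Reaction mix: 100 mM Tris-HCl pH 7.6, 5 mM MnCl2, 5 mM DTT, 0.5 mM NADPH, 0.02 U enzyme. Inhibitor tested as a 1:3 series from 200 to 0.003 µM. Started with 0.5 mM DXP; NADPH consumption read at 340 nm, room temperature. IC50 fitted from at least eight points.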
# Acinetobacter baumannii [2] = experiment: Antimicrobial activity against Acinetobacter baumannii ATCC BAA 1605 incubated for 18 hrs by microbroth dilution assay; type: functional; details: ATCC BAA 1605, 18 h
# Escherichia coli [3] = experiment: Antimicrobial activity against Escherichia coli ATCC 25922 incubated for 18 hrs by microbroth dilution assay; type: functional; details: ATCC 25922, 18 h
# [4] = test system: Mycobacterium tuberculosis; experiment: Antimycobacterial activity against Mycobacterium tuberculosis H37Rv incubated for 5 days by resazurin dye based assay; type: functional; details: 120 h
# Plasmodium falciparum [5] = experiment: Antimalarial activity against asexual blood stages of Plasmodium falciparum Dd2 infected in human erythrocytes incubated for 3 days by ELISA; type: functional, organism-based; details: Dd2, 72 h
# In short: (§1)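 Asexual blood-stage P. falciparum cultured in human erythrocytes; growth measured by HRP2 double-site sandwich ELISA. IC50 values are the mean of two independent double determinations.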
# HeLa = experiment: Cytotoxicity against human HeLa cells assessed as reduction in cell viability incubated for 24 hrs by neutral red assay; type: cell-based
# In short: (§2)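 Cytotoxicity on HeLa monolayers quantified spectrophotometrically, given as the mean of two independent double determinations. SI is HeLa IC50 divided by the P. falciparum 3D7 IC50.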
# [6] = Selectivity index, ratio of IC50 for human HeLa cells to IC50 for Plasmodium falciparum 3D7; type: toxicity; details: read-out: Ratio IC50; in short: as §2
# Escherichia coli [7] = experiment: Antimicrobial activity against Escherichia coli ATCC BAA 2469 incubated for 18 hrs by microbroth dilution assay; type: functional; details: ATCC BAA 2469, 18 h
# Pseudomonas aeruginosa = experiment: Antimicrobial activity against Pseudomonas aeruginosa ATCC 27853 incubated for 18 hrs by microbroth dilution assay; type: functional; details: ATCC 27853, 18 h
# Klebsiella pneumoniae [8] = experiment: Antimicrobial activity against Klebsiella pneumoniae ATCC 700603 incubated for 18 hrs by microbroth dilution assay; type: functional; details: ATCC 700603, 18 h
# [9] = molecular target: T2, 1-deoxy-D-xylulose 5-phosphate reductoisomerase, apicoplastic (Plasmodium falciparum (isolate 3D7), UniProt Q8IKG4); experiment: Inhibition of recombinant Plasmodium falciparum IspC expressed in Escherichia coli using 1-deoxy-D-xylulose 5-phosphate as substrate by photometric assay
# T2 sequence (Q8IKG4 whole entry): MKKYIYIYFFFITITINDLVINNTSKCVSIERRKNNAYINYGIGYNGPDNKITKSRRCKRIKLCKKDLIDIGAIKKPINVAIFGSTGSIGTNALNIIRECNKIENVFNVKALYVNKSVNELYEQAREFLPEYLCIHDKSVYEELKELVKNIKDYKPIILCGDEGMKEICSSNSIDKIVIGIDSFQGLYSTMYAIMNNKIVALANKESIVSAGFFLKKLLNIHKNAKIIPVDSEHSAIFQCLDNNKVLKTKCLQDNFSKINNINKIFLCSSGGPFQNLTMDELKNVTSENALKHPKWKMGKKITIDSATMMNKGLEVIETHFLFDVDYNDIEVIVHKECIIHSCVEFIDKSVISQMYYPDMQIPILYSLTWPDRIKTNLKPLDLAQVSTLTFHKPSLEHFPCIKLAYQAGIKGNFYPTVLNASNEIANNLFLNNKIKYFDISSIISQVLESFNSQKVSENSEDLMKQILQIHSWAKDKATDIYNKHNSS
# In short: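 P. falciparum IspC expressed in E. coli. Reaction mix: 100 mM Tris-HCl pH 7.6, 5 mM MnCl2, 5 mM DTT, 0.5 mM NADPH, 0.02 U enzyme. Inhibitor tested as a 1:3 series from 200 to 0.003 µM. Started with 0.5 mM DXP; read at 340 nm, room temperature. IC50 calculated from at least eight data points; generally two to three independent determinations.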
# Plasmodium falciparum [10] = experiment: Antimalarial activity against asexual blood stages of Plasmodium falciparum 3D7 infected in human erythrocytes incubated for 3 days by ELISA; type: functional, organism-based; details: 3D7, 72 h; in short: as §1
# Acinetobacter baumannii [11] = experiment: Antimicrobial activity against Acinetobacter baumannii ATCC BAA747 incubated for 18 hrs by microbroth dilution assay; type: functional; details: ATCC BAA747, 18 h
# Klebsiella pneumoniae [12] = experiment: Antimicrobial activity against Klebsiella pneumoniae ATCC 13883 incubated for 18 hrs by microbroth dilution assay; type: functional; details: ATCC 13883, 18 h
# [13] = molecular target: T3, 1-deoxy-D-xylulose 5-phosphate reductoisomerase (Mycobacterium tuberculosis, UniProt P9WNS1); experiment: Inhibition of recombinant Mycobacterium tuberculosis IspC expressed in Escherichia coli M15 using 1-deoxy-D-xylulose 5-phosphate as substrate by photometric assay
# T3 sequence (P9WNS1 whole entry): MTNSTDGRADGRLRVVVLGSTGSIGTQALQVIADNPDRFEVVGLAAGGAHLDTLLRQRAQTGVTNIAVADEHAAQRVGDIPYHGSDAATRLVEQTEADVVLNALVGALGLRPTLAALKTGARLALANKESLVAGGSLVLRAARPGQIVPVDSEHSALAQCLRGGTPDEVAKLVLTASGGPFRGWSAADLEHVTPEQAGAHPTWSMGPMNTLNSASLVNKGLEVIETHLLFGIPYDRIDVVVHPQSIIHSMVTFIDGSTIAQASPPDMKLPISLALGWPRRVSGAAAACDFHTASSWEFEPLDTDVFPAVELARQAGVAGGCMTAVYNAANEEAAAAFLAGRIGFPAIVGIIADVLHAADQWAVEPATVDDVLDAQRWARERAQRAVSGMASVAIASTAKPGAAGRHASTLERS
Compound,pIC50 [1],MIC (Acinetobacter baumannii [2]),MIC (Escherichia coli [3]),MIC [4],pIC50 (Plasmodium falciparum [5]),pIC50 (HeLa),selectivity ratio [6],MIC (Escherichia coli [7]),MIC (Pseudomonas aeruginosa),MIC (Klebsiella pneumoniae [8]),pIC50 [9],pIC50 (Plasmodium falciparum [10]),MIC (Acinetobacter baumannii [11]),MIC (Klebsiella pneumoniae [12]),pIC50 [13]
COc1cc(OC)cc(C(SCC(=O)NO)P(=O)(O)O)c1 (racemic),6.17,> 100 µM,> 100 µM,> 100 µM,6.57,< 3.00,> 3000,> 100 µM,> 100 µM,> 100 µM,7.62,6.48,> 100 µM,> 100 µM,4.36
CN(O)C(=O)CS(=O)(=O)C(c1cc(F)cc(F)c1)P(=O)(O)O (stereo not drawn),5.37,> 100 µM,> 100 µM,> 100 µM,–,< 3.00,–,> 100 µM,> 100 µM,> 100 µM,5.26,4.72,> 100 µM,> 100 µM,4.36
Cc1ccc(C(P(=O)(O)O)S(=O)(=O)CC(=O)NO)cc1 (stereo not drawn),4.19,–,–,–,–,–,–,–,–,–,4.19,< 4.00,–,–,< 3.00
O=CN(O)CCCP(=O)(O)O [FOSMIDOMYCIN SODIUM],6.66,–,–,–,–,–,–,–,–,–,–,–,–,–,–
Cc1ccc(C(P(=O)(O)O)S(=O)(=O)CC(=O)N(C)O)cc1 (stereo not drawn),4.44,> 100 µM,> 100 µM,> 100 µM,–,< 4.30,–,> 100 µM,> 100 µM,> 100 µM,5.07,< 4.00,> 100 µM,> 100 µM,3.84
Cc1ccc(C(SCC(=O)NO)P(=O)(O)O)cc1 (racemic),6.54,> 100 µM,> 100 µM,> 100 µM,5.10,< 3.00,> 150,> 100 µM,> 100 µM,> 100 µM,7.49,5.19,> 100 µM,> 100 µM,5.09
CN(O)C(=O)CSC(c1cc(F)cc(F)c1)P(=O)(O)O (racemic),7.74,> 100 µM,> 100 µM,> 100 µM,6.89,< 3.00,> 6700,> 100 µM,> 100 µM,> 100 µM,7.89,6.82,> 100 µM,> 100 µM,6.96
CN(O)C(=O)CS(=O)(=O)C(c1ccc(Cl)c(Cl)c1)P(=O)(O)O (stereo not drawn),4.96,> 100 µM,> 100 µM,> 100 µM,–,< 3.00,–,> 100 µM,> 100 µM,> 100 µM,6.00,< 4.00,> 100 µM,> 100 µM,4.68
O=C(CSC(c1cc(F)cc(F)c1)P(=O)(O)O)NO (racemic),7.89,> 100 µM,> 100 µM,> 100 µM,6.06,< 3.00,> 810,> 100 µM,> 100 µM,> 100 µM,7.96,5.92,> 100 µM,> 100 µM,6.49
CN(O)C(=O)CSC(c1cccc2ccccc12)P(=O)(O)O (racemic),–,> 100 µM,> 100 µM,> 100 µM,–,–,–,> 100 µM,> 100 µM,> 100 µM,–,–,> 100 µM,> 100 µM,–
COc1cc(OC)cc(C(P(=O)(O)O)S(=O)(=O)CC(=O)NO)c1 (stereo not drawn),5.35,> 100 µM,> 100 µM,> 100 µM,–,< 3.30,–,> 100 µM,> 100 µM,> 100 µM,6.66,5.57,> 100 µM,> 100 µM,3.71
CN(O)C(=O)CS(=O)(=O)C(c1ccccc1)P(=O)(O)O (stereo not drawn),4.44,–,–,–,–,–,–,–,–,–,5.12,< 4.00,–,–,3.94
COc1cc(OC)cc(C(P(=O)(O)O)S(=O)(=O)CC(=O)N(C)O)c1 (stereo not drawn),4.10,–,–,–,–,< 3.00,–,–,–,–,5.43,< 4.00,–,–,< 3.00
COc1cc(OC)cc(C(SCC(=O)N(C)O)P(=O)(O)O)c1 (racemic),6.80,> 100 µM,> 100 µM,> 100 µM,6.74,< 3.00,> 6400,> 100 µM,> 100 µM,> 100 µM,7.70,6.80,> 100 µM,> 100 µM,5.36
CN(O)C(=O)CSC(c1ccc(Cl)c(Cl)c1)P(=O)(O)O (racemic),–,> 100 µM,> 100 µM,> 100 µM,–,–,–,> 100 µM,> 100 µM,> 100 µM,–,–,> 100 µM,> 100 µM,–
Cc1ccc(C(SCC(=O)N(C)O)P(=O)(O)O)cc1 (racemic),–,> 100 µM,> 100 µM,> 100 µM,–,–,–,> 100 µM,> 100 µM,> 100 µM,–,–,> 100 µM,> 100 µM,–
CN(O)C(=O)CS(=O)(=O)C(c1cccc2ccccc12)P(=O)(O)O (stereo not drawn),4.82,> 100 µM,> 100 µM,> 100 µM,–,< 3.00,–,> 100 µM,> 100 µM,> 100 µM,3.08,< 4.00,> 100 µM,> 100 µM,3.21
